In ChEMBL document CHEMBL3351301, “Synthesis of triazole Schiff bases: novel inhibitors of nucleotide pyrophosphatase/phosphodiesterase-1” (Bioorg Med Chem, 2014) one finds IC50 and inhibition data, which are given here for 26 compounds.

Active and inactive are the calls of the source. The rule behind the calls is not given here.

A short description of assay [1]: Inhibition of snake venom NPP1 using bis(p-nitrophenyl)phosphate preincubated for 30 mins by spectrophotometry. Details: species or system Serpentes. A digest of the protocol: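 Snake venom PDE1/NPP1 at 7.42 × 10^-4 units, dissolved in cold deionized water. Assay in 33 mM Tris-HCl pH 8.8 with 30 mM magnesium acetate cofactor. Preincubated 30 min at 37 °C, then started with 0.33 mM bis(p-nitrophenyl)phosphate (total). p-Nitrophenol release read at 410 nm. Initial rates taken as Vmax/min and % inhibition calculated against control. Triplicates; IC50 derived by enzyme-kinetics fitting.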

The nature of assay [2]: Cytotoxicity against human PC3 cells. The class given is functional, cell-based. The following applies: PC-3.
For assay [3], the target named is Carbonic anhydrase (Homo sapiens) (UniProt P00918+P43166+P00915+P07451+P23280+O43570+Q9ULX7+Q16790+P22748+Q8N1Q1+Q9Y2D0+P35218). The experiment in a line: Inhibition of carbonic anhydrase (unknown origin). In kind it is protein assay.

Take `Oc1c(Cl)cc(Cl)cc1/C=N/c1nc[nH]n1`: the IC50 result in assay [1] was “Not Active”; in assay [2], more than 30 µM.

Consider `COc1ccc(/C=N/c2nnc[nH]2)cc1OC`, for which the results for the IC50 result in assay [1] and in assay [2] were “Not Active” and more than 30 µM, respectively.

On to `COc1ccc(/C=N/n2cnnc2)cc1`, for which the IC50 result in assay [1] is “Not Active”; in assay [2], more than 30 µM.

`Oc1ccc(Cl)cc1/C=N/n1cnnc1`: the IC50 in assay [1] (read-out: IC50) was 251 µM; in assay [2], more than 30 µM. Besides, in assay [3], the inhibition entry is “inactive”.

Turning to `CCOc1ccc(/C=N/n2cnnc2)cc1`, the 50% inhibitory concentration (IC50) result in assay [1] is “Not Active”; in assay [2] it was more than 30 µM.

With `Oc1cccc(/C=N/n2cnnc2)c1`, the IC50 result was “Not Active” in assay [1] and more than 30 µM in assay [2].

For the compound `Brc1ccc(/C=N/n2cnnc2)cc1`, the half-inhibitory concentration (IC50) in assay [1] (read-out: IC50) is 823 µM; in assay [2] it was more than 30 µM.

With `Oc1ccccc1/C=N/c1nnc[nH]1`, the IC50 result in assay [1] is “Not Active”; in assay [2], more than 30 µM.

With `CCOc1cccc(/C=N/n2cnnc2)c1O`, the IC50 entry was “Not Active” in assay [1] and more than 30 µM in assay [2].

With `COc1cccc(/C=N/n2cnnc2)c1O`, the IC50 entry was “Not Active” in assay [1] and more than 30 µM in assay [2].

Consider `CCOc1ccc(/C=N/c2nnc[nH]2)c(O)c1`, for which the IC50 result is “Not Active” in assay [1] and more than 30 µM in assay [2].

Take `Oc1cc(O)c(/C=N/n2cnnc2)c(O)c1`: the IC50 in assay [1] (read-out: IC50) was 1160 µM; in assay [2], more than 30 µM.

On to `CSc1ccc(/C=N/n2cnnc2)cc1`, for which the IC50 result in assay [1] was “Not Active”; in assay [2], more than 30 µM.

As to `O=C(O)CN(CCN(CC(=O)O)CC(=O)O)CC(=O)O` [EDETIC ACID], the IC50 in assay [1] (read-out: IC50) was determined as 278 µM.

As to `Oc1cccc(/C=N/n2cnnc2)c1O`, the IC50 in assay [1] (read-out: IC50) was 153 µM; in assay [2] it was more than 30 µM. Moreover, the inhibition entry in assay [3] is “inactive”.

Take `Oc1ccc(Br)cc1/C=N/n1cnnc1`: the IC50 is 405 µM in assay [1] (read-out: IC50) and more than 30 µM in assay [2].

As to `Oc1ccc(/C=N/n2cnnc2)cc1`, the IC50 result in assay [1] was “Not Active”; in assay [2], more than 30 µM.

With `CN(C)c1ccc(/C=N/c2nnc[nH]2)cc1`, the IC50 is 132 µM in assay [1] (read-out: IC50) and more than 30 µM in assay [2]. Besides, the inhibition result in assay [3] was “inactive”.

Turning to `Oc1c(Br)cc(Br)cc1/C=N/c1nnc[nH]1`, the IC50 entry is “Not Active” in assay [1] and more than 30 µM in assay [2].

Turning to `COc1ccc(/C=N/n2cnnc2)cc1OC`, the IC50 entry in assay [1] is “Not Active”; in assay [2] it was more than 30 µM.

For the compound `Oc1ccccc1/C=N/n1cnnc1`, the 50% inhibitory concentration (IC50) entry in assay [1] is “Not Active”; in assay [2], more than 30 µM.

As to `CSc1ccc(/C=N/c2nnc[nH]2)cc1`, the IC50 entry was “Not Active” in assay [1] and more than 30 µM in assay [2].

For the compound `COc1cccc(/C=N/c2nnc[nH]2)c1O`, the IC50 result is “Not Active” in assay [1] and more than 30 µM in assay [2].

In the case of `Cc1ccc(O)c(/C=N/c2nnc[nH]2)c1`, the IC50 result in assay [1] is “Not Active”; in assay [2], more than 30 µM.

In the case of `O=[N+]([O-])c1ccc(/C=N/c2nnc[nH]2)cc1`, the IC50 result was “Not Active” in assay [1] and more than 30 µM in assay [2].

On to `Clc1ccc(/C=N/c2nnc[nH]2)c(Cl)c1`, for which the IC50 entry was “Not Active” in assay [1] and more than 30 µM in assay [2].
